From ChEMBL document CHEMBL3425440, “ent-Kaurane Diterpenoids from Chinese Liverworts and Their Antitumor Activities through Michael Addition As Detected in Situ by a Fluorescence Probe” (J Med Chem, 2015) come the findings set out here.

The first assay relates to NCI-H1299. Put plainly: Cytotoxicity against human NCI-H1299 cells assessed as cell viability after 24 hrs by MTT assay. Type of assay: functional, cell-based. The following applies: NCI-H1299, 24 h. The essentials: (§1)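 Cells grown to about 50−70% confluence at 37 °C, 5% CO2, then exposed to compounds 24 h (DMSO vehicle control, cisplatin positive control). MTT (5 mg/mL stock) added for 4 h, formazan dissolved in DMSO, absorbance read at 570 nm. IC50 derived from percent viability; at least three independent experiments, mean ± SD.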
Consider `C[C@@H]1C(=O)[C@H]2C[C@]1(O)CC1=C2[C@]2(C)CCC[C@@](C)(CO)[C@H]2CC1`, for which the IC50 is over 50 µM.
Same read-out and setting: the figure for `C[C@@H]1C(=O)[C@H]2C[C@]1(O)CC1=C2[C@]2(C)CCCC(C)(C)[C@H]2CC1` is over 50 µM.
Still for that read-out and setting: for `C=C1[C@@H]2CC(=O)[C@H]3[C@]4(C)CCCC(C)(C)[C@H]4[C@@H](O)[C@@H](O)[C@]3(C2)[C@@H]1O` the value was over 50 µM.

Another assay deals with K562. Put plainly: Cytotoxicity against human K562 cells assessed as cell viability after 24 hrs by MTT assay. Type of assay: functional, cell-based. The following applies: K562, 24 h. An outline of the steps: as §1
Turning to `C[C@@H]1C(=O)[C@H]2C[C@]1(O)CC1=C2[C@]2(C)CCC[C@@](C)(CO)[C@H]2CC1`, the half-inhibitory concentration (IC50) is over 50 µM.
Consider `C[C@@H]1C(=O)[C@H]2C[C@]1(O)CC1=C2[C@]2(C)CCCC(C)(C)[C@H]2CC1`, for which the IC50 was over 50 µM.
In the case of `C=C1[C@@H]2CC(=O)[C@H]3[C@]4(C)CCCC(C)(C)[C@H]4[C@@H](O)[C@@H](O)[C@]3(C2)[C@@H]1O`, the half-inhibitory concentration (IC50) is over 50 µM.

System in a further assay: not listed separately
Put plainly: Cytotoxicity against human PC3 cells assessed as cell viability after 24 hrs by MTT assay. Type of assay: functional, cell-based. The following applies: PC-3, 24 h. The essentials: as §1
In the case of `C[C@@H]1C(=O)[C@H]2C[C@]1(O)CC1=C2[C@]2(C)CCC[C@@](C)(CO)[C@H]2CC1`, the half-maximal inhibitory concentration (IC50) is over 50 µM.
Regarding `C[C@@H]1C(=O)[C@H]2C[C@]1(O)CC1=C2[C@]2(C)CCCC(C)(C)[C@H]2CC1`, the 50% inhibitory concentration (IC50) is over 50 µM.
As to `C=C1[C@@H]2CC(=O)[C@H]3[C@]4(C)CCCC(C)(C)[C@H]4[C@@H](O)[C@@H](O)[C@]3(C2)[C@@H]1O`, the concentration for half-maximal inhibition (IC50) is over 50 µM.

System in a further assay: not listed separately
Put plainly: Cytotoxicity against human SKOV3 cells assessed as cell viability after 24 hrs by MTT assay. In kind it is functional, cell-based. The following applies: SK-OV-3, 24 h. The essentials: as §1
On to `C[C@@H]1C(=O)[C@H]2C[C@]1(O)CC1=C2[C@]2(C)CCC[C@@](C)(CO)[C@H]2CC1`, for which the half-maximal inhibitory concentration (IC50) is over 50 µM.
Still for that read-out and setting: for `C[C@@H]1C(=O)[C@H]2C[C@]1(O)CC1=C2[C@]2(C)CCCC(C)(C)[C@H]2CC1` the value was over 50 µM.
As for `C=C1[C@@H]2CC(=O)[C@H]3[C@]4(C)CCCC(C)(C)[C@H]4[C@@H](O)[C@@H](O)[C@]3(C2)[C@@H]1O`, the IC50 was over 50 µM.

System in the next assay: not listed separately
Put plainly: Cytotoxicity against human RWPE1 cells assessed as cell viability after 24 hrs by MTT assay. Type of assay: cell-based. The following applies: RWPE-1, 24 h. The essentials: as §1
For `C[C@@H]1C(=O)[C@H]2C[C@]1(O)CC1=C2[C@]2(C)CCC[C@@](C)(CO)[C@H]2CC1`, the IC50 was over 50 µM.
Still for that read-out and setting: the figure for `C[C@@H]1C(=O)[C@H]2C[C@]1(O)CC1=C2[C@]2(C)CCCC(C)(C)[C@H]2CC1` is over 50 µM; for `C=C1[C@@H]2CC(=O)[C@H]3[C@]4(C)CCCC(C)(C)[C@H]4[C@@H](O)[C@@H](O)[C@]3(C2)[C@@H]1O` it is over 50 µM.

System in a further assay: not listed separately
Put plainly: Cytotoxicity against human SH-SY5Y cells assessed as cell viability after 24 hrs by MTT assay.
Details: not given
Type of assay: functional, cell-based. An outline of the steps:
as §1
In the case of `C[C@@H]1C(=O)[C@H]2C[C@]1(O)CC1=C2[C@]2(C)CCC[C@@](C)(CO)[C@H]2CC1`, the IC50 was over 50 µM.
On the same count and under the same terms, the figure for `C[C@@H]1C(=O)[C@H]2C[C@]1(O)CC1=C2[C@]2(C)CCCC(C)(C)[C@H]2CC1` is over 50 µM; for `C=C1[C@@H]2CC(=O)[C@H]3[C@]4(C)CCCC(C)(C)[C@H]4[C@@H](O)[C@@H](O)[C@]3(C2)[C@@H]1O` it is over 50 µM.

System in another assay: not listed separately
Put plainly: Cytotoxicity against human T24 cells assessed as cell viability after 24 hrs by MTT assay. Type of assay: functional, cell-based. The following applies: T-24, 24 h. The essentials: as §1
Take `C[C@@H]1C(=O)[C@H]2C[C@]1(O)CC1=C2[C@]2(C)CCC[C@@](C)(CO)[C@H]2CC1`: the IC50 is over 50 µM.
On the same count and under the same terms, for `C[C@@H]1C(=O)[C@H]2C[C@]1(O)CC1=C2[C@]2(C)CCCC(C)(C)[C@H]2CC1` the value was over 50 µM; for `C=C1[C@@H]2CC(=O)[C@H]3[C@]4(C)CCCC(C)(C)[C@H]4[C@@H](O)[C@@H](O)[C@]3(C2)[C@@H]1O`, over 50 µM.

The next assay relates to LoVo. Put plainly: Cytotoxicity against human LoVo cells assessed as cell viability after 24 hrs by MTT assay. In kind it is functional, cell-based.
Details: not given
The essentials: as §1
For `C[C@@H]1C(=O)[C@H]2C[C@]1(O)CC1=C2[C@]2(C)CCC[C@@](C)(CO)[C@H]2CC1`, the half-maximal inhibitory concentration (IC50) is over 50 µM.
Still for that read-out and setting: for `C[C@@H]1C(=O)[C@H]2C[C@]1(O)CC1=C2[C@]2(C)CCCC(C)(C)[C@H]2CC1` the value was over 50 µM; for `C=C1[C@@H]2CC(=O)[C@H]3[C@]4(C)CCCC(C)(C)[C@H]4[C@@H](O)[C@@H](O)[C@]3(C2)[C@@H]1O`, over 50 µM.

Another assay has as its system MDA-MB-231. Put plainly: Cytotoxicity against human MDA-MB-231 cells assessed as cell viability after 24 hrs by MTT assay. In kind it is functional, cell-based. The following applies: MDA-MB-231, 24 h. An outline of the steps:
as §1
Turning to `C[C@@H]1C(=O)[C@H]2C[C@]1(O)CC1=C2[C@]2(C)CCC[C@@](C)(CO)[C@H]2CC1`, the IC50 is over 50 µM.
On the same count and under the same terms, the figure for `C[C@@H]1C(=O)[C@H]2C[C@]1(O)CC1=C2[C@]2(C)CCCC(C)(C)[C@H]2CC1` is over 50 µM.
As for `C=C1[C@@H]2CC(=O)[C@H]3[C@]4(C)CCCC(C)(C)[C@H]4[C@@H](O)[C@@H](O)[C@]3(C2)[C@@H]1O`, the half-inhibitory concentration (IC50) is over 50 µM.

The test system of a further assay is DU-145. Put plainly: Cytotoxicity against human DU145 cells assessed as cell viability after 24 hrs by MTT assay. Type of assay: functional, cell-based. The following applies: DU-145, 24 h. The essentials: as §1
`C[C@@H]1C(=O)[C@H]2C[C@]1(O)CC1=C2[C@]2(C)CCC[C@@](C)(CO)[C@H]2CC1`: the IC50 was over 50 µM.
The same measure, in the same setting: for `C[C@@H]1C(=O)[C@H]2C[C@]1(O)CC1=C2[C@]2(C)CCCC(C)(C)[C@H]2CC1` the value was over 50 µM.
Same read-out and setting: the figure for `C=C1[C@@H]2CC(=O)[C@H]3[C@]4(C)CCCC(C)(C)[C@H]4[C@@H](O)[C@@H](O)[C@]3(C2)[C@@H]1O` is over 50 µM.

For a further assay, the system named is LNCaP. Put plainly: Cytotoxicity against human LNCAP cells assessed as cell viability after 24 hrs by MTT assay. In kind it is functional, cell-based.
Details: not given
An outline of the steps: as §1
`C[C@@H]1C(=O)[C@H]2C[C@]1(O)CC1=C2[C@]2(C)CCC[C@@](C)(CO)[C@H]2CC1`: the half-maximal inhibitory concentration (IC50) was over 50 µM.
Take `C[C@@H]1C(=O)[C@H]2C[C@]1(O)CC1=C2[C@]2(C)CCCC(C)(C)[C@H]2CC1`: the IC50 is over 50 µM.
Same read-out and setting: for `C=C1[C@@H]2CC(=O)[C@H]3[C@]4(C)CCCC(C)(C)[C@H]4[C@@H](O)[C@@H](O)[C@]3(C2)[C@@H]1O` the value was over 50 µM.

System in the next assay: not listed separately
Put plainly: Cytotoxicity against human Saos2 cells assessed as cell viability after 24 hrs by MTT assay. The following applies: SAOS-2, 24 h. In kind it is functional, cell-based. The essentials: as §1
Consider `C[C@@H]1C(=O)[C@H]2C[C@]1(O)CC1=C2[C@]2(C)CCC[C@@](C)(CO)[C@H]2CC1`, for which the 50% inhibitory concentration (IC50) was over 50 µM.
Still for that read-out and setting: for `C[C@@H]1C(=O)[C@H]2C[C@]1(O)CC1=C2[C@]2(C)CCCC(C)(C)[C@H]2CC1` the value was over 50 µM; for `C=C1[C@@H]2CC(=O)[C@H]3[C@]4(C)CCCC(C)(C)[C@H]4[C@@H](O)[C@@H](O)[C@]3(C2)[C@@H]1O`, over 50 µM.

System in the next assay: not listed separately
Put plainly: Cytotoxicity against human A172 cells assessed as cell viability after 24 hrs by MTT assay. Type of assay: functional, cell-based. The following applies: A 172, 24 h. An outline of the steps: as §1
Take `C[C@@H]1C(=O)[C@H]2C[C@]1(O)CC1=C2[C@]2(C)CCC[C@@](C)(CO)[C@H]2CC1`: the half-inhibitory concentration (IC50) is over 50 µM.
For the compound `C[C@@H]1C(=O)[C@H]2C[C@]1(O)CC1=C2[C@]2(C)CCCC(C)(C)[C@H]2CC1`, the IC50 is over 50 µM.
`C=C1[C@@H]2CC(=O)[C@H]3[C@]4(C)CCCC(C)(C)[C@H]4[C@@H](O)[C@@H](O)[C@]3(C2)[C@@H]1O`: the IC50 is over 50 µM.

System in a further assay: not listed separately
Put plainly: Cytotoxicity against human HL60 cells assessed as cell viability after 24 hrs by MTT assay. Type of assay: functional, cell-based. The following applies: HL-60, 24 h. An outline of the steps:
as §1
Consider `C[C@@H]1C(=O)[C@H]2C[C@]1(O)CC1=C2[C@]2(C)CCC[C@@](C)(CO)[C@H]2CC1`, for which the 50% inhibitory concentration (IC50) was over 50 µM.
As to `C[C@@H]1C(=O)[C@H]2C[C@]1(O)CC1=C2[C@]2(C)CCCC(C)(C)[C@H]2CC1`, the IC50 is over 50 µM.
Still for that read-out and setting: for `C=C1[C@@H]2CC(=O)[C@H]3[C@]4(C)CCCC(C)(C)[C@H]4[C@@H](O)[C@@H](O)[C@]3(C2)[C@@H]1O` the value was over 50 µM.
